This is a sample that favours compounds with a hit; in the whole collection about 3.5% have one here.
MrgX1 ag – agonists of human MrgX1 receptor, primary screen, HEK293 cells, Fluo-4 calcium flux; Mas-related G-protein coupled receptor member X1 (Homo sapiens), Q96LB2; Fluo-4 calcium fluorescence, agonist mode; hits give high values; B-score at 10 µM; actives 0.44% (n = 310,000);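 active means calcium response B-score plate-corrected fluorescence ratio at least 3 library SD, with starting fluorescence B-score inside 5 SD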
Target sequence (Q96LB2 whole entry, looked up): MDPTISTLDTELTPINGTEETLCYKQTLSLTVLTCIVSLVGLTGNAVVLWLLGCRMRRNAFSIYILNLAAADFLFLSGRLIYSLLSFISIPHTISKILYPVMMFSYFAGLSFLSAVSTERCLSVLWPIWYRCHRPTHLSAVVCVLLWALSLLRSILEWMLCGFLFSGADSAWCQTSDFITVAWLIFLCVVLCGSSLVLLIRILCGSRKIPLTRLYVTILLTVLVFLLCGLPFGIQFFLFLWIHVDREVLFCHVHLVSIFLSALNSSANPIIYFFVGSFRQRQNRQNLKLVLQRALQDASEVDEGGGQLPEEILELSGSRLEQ
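System – MrgX1-expressing HEK293 cells · Incubation – cells plated overnight, dye loaded 0.5 h 37 °C, 0.5 h room temperature · Technique – kinetic Fluo-4 NW fluorescence of intracellular calcium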
MrgX1 antag – antagonists of human MrgX1 receptor, primary screen, HEK293 cells, Fluo-4 calcium flux; Mas-related G-protein coupled receptor member X1 (Homo sapiens), Q96LB2; BAM8-22 antagonism; hits give low values; B-score at 10 µM; actives 1.3% (n = 310,000); AID 588676, 2011;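 active means calcium-response B-score plate-corrected more than 3 library SD below zero, starting fluorescence within 5 deviations, no agonist response on first addition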;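 further: peak minus trough fluorescence over baseline after final BAM8-22 challenge near maximal dose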
MrgX1 PAM – positive allosteric modulators of MrgX1, primary screen, HEK293 cells, Fluo-4 calcium flux; Mas-related G-protein coupled receptor member X1 (Homo sapiens), Q96LB2; AID 588675, 2011; FDSS; hits give high values; actives 0.63% (n = 310,000); B-score at 10 µM;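 active means plate-corrected calcium response at least 3 library SD above typical, normal starting fluorescence, not activating the receptor alone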;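 further: compound read alongside a low EC10 to EC30 dose of BAM8-22 agonist; peak minus trough fluorescence over baseline measured at the second addition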
RGS4 act – RGS4 potentiators or activators, primary screen, cell-based, HEK293 M3R inducible RGS4, calcium flux | B-score at 10 µM | actives 0.92% (n = 310,000) | AID 463111, 2010 | carbachol calcium flux Fluo4; hits give low values;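 active means B-score of the integrated calcium signal more than 4 SD below the library mean, with starting fluorescence not abnormally high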;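 further: negative B-score means reduced calcium response which marks RGS4 activation or potentiation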
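Reagent: ECmax carbachol challenge; Test system: M3R-expressing HEK293 line, RGS4 induced by doxycycline; Schedule: overnight RGS4 induction, 30 min dye load 37 °C, 20 min compound RT; Detection: calcium dye Fluo4 fluorescence; Read-out: Agonist-evoked peak-minus-minimum fluorescence over baseline, integrated ratio, B score.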
RGS4 inh – RGS4 inhibitors, primary screen, cell-based, HEK293 M3R inducible RGS4, calcium flux | Fluo-4 calcium flux; hits give high values; triggered by carbachol at its EC20 | B-score at 10 µM | actives 0.45% (n = 310,000) | AID 463165, 2010;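 active means B-score, a plate-corrected calcium signal, over three deviations above library mean, with baseline fluorescence within five deviations of library mean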;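 further: RGS4 expression induced by doxycycline in cells with stable M3 receptor; B-score is computed from the integrated fluorescence ratio over baseline after carbachol; higher B-score means a larger calcium signal and so more RGS4 inhibition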
RGS4 activ val – reduced carbachol calcium response, RGS4-induced M3R cells, confirmation, RGS4 activator project, cell-based, HEK293 M3R/RGS4 inducible, calcium flux, duplicate | inhibition, % at 10 µM | carbachol calcium flux Fluo4 | AID 602282, 2012 | shares compounds with RGS4 act | actives 89% (n = 1,100);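 active means inhibition above 3 SD of the buffer control wells, cut at about 41% in these data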;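 further: signal is the integrated peak-minus-minimum Fluo4 fluorescence over baseline ratio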
M3R Ca counter – counter-screen for RGS4 activators: effect in non-induced cells; shares compounds with RGS4 act; HEK293 M3R non-induced RGS4, Fluo4 calcium flux; after carbachol challenge at its EC90; inhibition, % at 10 µM; actives 82% (n = 1,100); AID 602283;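 active means inhibition exceeding 3 SD of buffer-only control wells, cut at about 26% in these data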;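 further: percent drop in integrated peak-minus-baseline over baseline Fluo4 ratio after carbachol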
An asterisk follows results filed as active; i = inactive; x = no result shown.

SMILES | MrgX1 ag | MrgX1 antag | MrgX1 PAM | RGS4 act | RGS4 inh | RGS4 activ val | M3R Ca counter
Cc1ccc(C(=O)CCC(=O)Nc2cccc(C(F)(F)F)c2)cc1 | i | i | i | i | i | x | x
COc1ccc(-c2csc(N=C(N)N)n2)cc1 | i | i | i | i | i | x | x
Cc1ccc(NC(=O)CN(C)C(=O)c2cc(-c3ccco3)nc3ccccc23)cc1 | i | i | i | -8.3* | i | 61* | 0
Cc1nn(Cc2ccccc2)c(Cl)c1/C=C/C(=O)OCC(=O)NC(C)C(C)C (stereo not given) | i | i | i | i | i | x | x
CCC1CCCCN1C(=O)c1ccc(OC2CCN(C(=O)C3CC3)CC2)cc1 (stereo not given) | i | i | i | i | i | x | x
COC(=O)CCC(=O)OC1(C)C(=O)C2=CN(Cc3ccc(OC)cc3)C(c3ccc(OC)cc3)=CC2=C(Br)C1=O (stereo not given) | i | -4.9* | i | i | i | x | x
Cc1nn(C(C)C)c(C)c1CN1CCCC(C(=O)c2cccc(OC(C)C)c2)C1 (stereo not given) | i | i | i | -8.4* | i | 70* | 84*
COc1ccc(C(C)NC(=O)c2ccncc2)cc1OC (stereo not given) | i | i | i | i | i | x | x
CC(C)c1ccc(-c2cc(C(=O)N3CCOCC3)c3cc(Br)ccc3n2)cc1 | i | i | i | -8.4* | i | 80* | 38*
Cc1c(C)n2c(SCC(=O)NCc3ccc4c(c3)OCO4)nnc2[nH]c1=O | i | i | i | i | i | x | x
COc1ccc(C(c2nnnn2Cc2cccs2)N2CCN(c3ccccc3F)CC2)cc1 (stereo not given) | i | i | i | -7.6* | i | 0 | 0
Cc1[nH]nc2c1C(c1ccc(F)cc1)C1=C(CC(C)(C)CC1=O)N2 (stereo not given) | i | i | i | -9.7* | i | 0 | 0
Oc1ccc(-c2nccc(-c3ccccn3)n2)cc1 | i | i | i | i | i | x | x
O=C1CCC([N+](=O)[O-])C(c2cc(Br)ccc2F)N1 (stereo not given) | i | i | i | i | i | x | x
CCN=C1S/C(=C\c2cc(Br)c(O)c(OC)c2)C(=O)N1CC | i | i | i | i | i | x | x
COc1ccc(N2CCN(C(=O)CCc3nnc4ccc(N5CCCC5)nn34)CC2)cc1 | i | i | i | i | i | x | x
N#Cc1ccccc1Cn1cc(/C=N/Nc2ccc([N+](=O)[O-])cn2)c2ccccc21 | i | -6.2* | i | -11* | i | 78* | 84*
Cc1cc(C)c(S(=O)(=O)n2ccc3ccccc32)c(C)c1 | i | i | i | -9.5* | i | 76* | 29*
Cc1cccc(C(=O)NC2CCN(CC(=O)NCc3ccccc3F)CC2)c1 | i | i | i | i | i | x | x
O=C(c1ccc(S(=O)(=O)Cc2cc(F)ccc2F)c([N+](=O)[O-])c1)N1CCCC1 | i | i | 7.2* | i | i | x | x
Fc1ccccc1-c1csc(=Nc2cccnc2)n1CCCn1ccnc1 | i | i | i | i | i | x | x
Cc1c(C(=O)OCCN2CCCCC2)oc2ccccc12 | i | i | i | -11* | i | 94* | 91*
COc1ccc(-c2csc3ncnc(NCCCO)c23)cc1 | 33* | i | i | i | i | x | x
O=C1CCc2ccc(OCCCCN3CCN(c4cccc(Cl)c4Cl)CC3)cc2N1 | i | i | i | -9.2* | i | 79* | 65*
